In the library only some 1.9% were active in any assay of this set; here they are far more common.
CHRM5 agonist – human M5 muscarinic receptor agonists, primary screen, CHO-K1 cells, Fluo-8 calcium fluorescence; Muscarinic acetylcholine receptor M5 (Homo sapiens), P08912; AID 624037, 2012; hit rate 0.19% among 360,000; activation, % at 3 µM; CHO-K1 hM5 cells; 0% DMSO wells, 100% maximal acetylcholine response;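 active = activation above the run's mean over test compounds plus 3 SD, cut at about 23% in these data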;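 note: signal is peak over basal fluorescence ratio across the kinetic read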
Target sequence (P08912 whole entry, looked up): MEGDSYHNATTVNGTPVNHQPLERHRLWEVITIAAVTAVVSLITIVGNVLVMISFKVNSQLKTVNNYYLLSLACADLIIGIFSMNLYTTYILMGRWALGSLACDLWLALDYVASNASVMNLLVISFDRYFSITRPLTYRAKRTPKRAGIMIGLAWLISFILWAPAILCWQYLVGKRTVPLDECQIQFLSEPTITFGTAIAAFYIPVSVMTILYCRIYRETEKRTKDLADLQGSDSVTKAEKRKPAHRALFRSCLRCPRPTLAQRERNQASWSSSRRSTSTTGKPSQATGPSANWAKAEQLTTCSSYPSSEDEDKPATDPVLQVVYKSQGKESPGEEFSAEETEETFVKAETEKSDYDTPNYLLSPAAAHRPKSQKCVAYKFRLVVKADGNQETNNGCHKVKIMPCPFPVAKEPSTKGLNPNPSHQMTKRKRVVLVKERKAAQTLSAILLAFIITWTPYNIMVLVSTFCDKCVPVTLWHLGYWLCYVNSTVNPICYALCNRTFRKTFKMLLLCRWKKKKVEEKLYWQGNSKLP
CHRM4 PAM – human M4 muscarinic receptor positive allosteric modulators, primary screen, CHO-K1 cells, Fluo-8 calcium fluorescence; AID 624126, 2012; hit rate 0.4% among 360,000; activation, % at 3 µM; CHO-K1 hM4/Gqi5, ACh EC20; 0% = ACh EC20, 100% = maximal ACh; Muscarinic acetylcholine receptor M4 (Homo sapiens), P08173;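 active = activation above its plate's cutoff, the mean activation of sample wells plus 3 SD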
M5 antag – human M5 muscarinic receptor antagonists, primary screen, CHO cells, Fluo-8 calcium fluorescence. CHO-hM5 cells, ACh EC80. hit rate 0.59% among 360,000. inhibition, % at 3 µM;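 active = inhibition above a per-plate cutoff, the mean of that plate's test compounds plus 3 SD, cut at about 27% in these data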;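 note: 0% = acetylcholine EC80 with DMSO and 100% = DMSO without agonist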
M4 ag – human M4 muscarinic receptor agonists, primary screen, CHO-K1 cells, Fluo-8 calcium fluorescence; Muscarinic acetylcholine receptor M4 (Homo sapiens), P08173; CHO-K1 hM4/Gqi5; vehicle 0%, full acetylcholine response 100%; activation, % at 3 µM; AID 624127, 2012; hit rate 0.14% among 360,000;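 active = activation above the run mean over all test wells plus 3 SD, cut at about 32% in these data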;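 note: peak over basal fluorescence ratio per well then scaled between controls; 0% = DMSO wells and 100% = acetylcholine at EC100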
CHRM4 antagonist – human M4 muscarinic receptor antagonists, primary screen, CHO cells, Fluo-8 calcium fluorescence. Muscarinic acetylcholine receptor M4 (Homo sapiens), P08173. CHO-hM4 cells, ACh EC80. inhibition, % at 3 µM. hit rate 0.73% among 360,000. AID 624125, 2012;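 active = inhibition above its plate's cutoff, the mean inhibition of sample wells plus 3 SD, cut at about 27% in these data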;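 note: 0% = acetylcholine EC80 with DMSO and 100% = DMSO without agonist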
M5 PAM – human M5 muscarinic receptor positive allosteric modulators, primary screen, CHO-K1 cells, Fluo-8 calcium fluorescence; CHO-K1 hM5, ACh EC20 PAM; 0% = ACh EC20, 100% = ACh EC100; Muscarinic acetylcholine receptor M5 (Homo sapiens), P08912; hit rate 0.3% among 360,000; activation, % at 3 µM;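 active = activation above the run cutoff, the mean activation of all test compounds plus 3 SD, cut at about 18% in these data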
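Assay system: CHO-K1 hM5 cells / Incubation: Fluo-8 loading 80 min at 37 °C plus 30 min room temperature / Technique: Fluo-8 calcium dye fluorescence, kinetic read / Repeats: single replicate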
The depositor's hits bear a star; ! = not confirmed by another sample.

Screening CN(C(=O)CCN1C(=O)/C(=C/c2ccccc2)SC1=S)C1CCS(=O)(=O)C1 (stereo not drawn) returned CHRM5 agonist 2, CHRM4 PAM 0, M5 antag 21, M4 ag 3, CHRM4 antagonist -5 and M5 PAM 30*.
For CC(C(=O)NC1CCCC1)N1CCN(Cc2ccccc2)CC1 (stereo not drawn) the results were CHRM5 agonist -8, CHRM4 PAM -7, M5 antag 7, M4 ag 0, CHRM4 antagonist 7 and M5 PAM 1.
Screening CC(=O)O[C@H]1C[C@@]2(C)[C@@H](C[C@@H](O)[C@H]3[C@@]4(C)CC[C@@H](O)[C@@H](C)[C@@H]4CC[C@@]32C)/C1=C(\CCC=C(C)C)C(=O)O returned CHRM5 agonist -2, CHRM4 PAM -16, M5 antag 44*!, M4 ag 0, CHRM4 antagonist 81*! and M5 PAM -19.
Screening Cc1ccc(NC(=O)C2CCN(S(=O)(=O)c3ccc(N4CCCC4=O)cc3)CC2)cc1Cl returned CHRM5 agonist 2, CHRM4 PAM -10, M5 antag 50*, M4 ag 19, CHRM4 antagonist 24 and M5 PAM -15.
For COc1cc(NC(=O)c2cccs2)c(OC)cc1NC(=O)CCC(=O)Nc1ccc2ncccc2c1 the results were CHRM5 agonist 0, CHRM4 PAM -9, M5 antag -6, M4 ag 13, CHRM4 antagonist 5 and M5 PAM -13.
Screening COCCCOc1cc(NCc2ccccc2)c2ncn(C(C)C)c2c1 returned CHRM5 agonist 2, CHRM4 PAM 12, M5 antag 1, M4 ag 0, CHRM4 antagonist -13 and M5 PAM 7.
CC(C)c1ccc(CC(=O)N2CCC2(C)C(=O)Nc2ccc3c(c2)OCO3)cc1 (stereo not drawn) was read as CHRM5 agonist 5, CHRM4 PAM -3, M5 antag 5, M4 ag 12, CHRM4 antagonist -11 and M5 PAM -8.
`CC(C)(CO)NCC(=O)Nc1cc(C(F)(F)F)cc(NC(=O)CNC(C)(C)CO)c1Cl` gave CHRM5 agonist -1, CHRM4 PAM 21*, M5 antag 4, M4 ag 1, CHRM4 antagonist 6 and M5 PAM 1.
Screening CC(C)Oc1ccc(CN2CCC2(C)C(=O)Nc2ccc(Cl)c(Cl)c2)cc1 (stereo not drawn) returned CHRM5 agonist -1, CHRM4 PAM -7, M5 antag -5, M4 ag 0, CHRM4 antagonist 5 and M5 PAM -3.
`CCn1nc(C)c([N+](=O)[O-])c1C(=O)NNC(=O)c1ccc(Cl)cc1` gave CHRM5 agonist 2, CHRM4 PAM -5, M5 antag -3, M4 ag 1, CHRM4 antagonist -18 and M5 PAM 20*.
For COc1ccc(-n2nc([N+](=O)[O-])c(=NC3CCN(Cc4ccccc4)CC3)n2O)cc1 the results were CHRM5 agonist -9, CHRM4 PAM -18, M5 antag 1, M4 ag 0, CHRM4 antagonist 28* and M5 PAM -3.
`CCOc1ccc(N2C(=O)C(C)CNC2=S)cc1` (stereo not drawn) gave CHRM5 agonist 2, CHRM4 PAM 1, M5 antag 0, M4 ag 0, CHRM4 antagonist 2 and M5 PAM -1.
`COc1ccc(NC(=O)/C(C#N)=C/C=C/c2ccco2)cc1` gave CHRM5 agonist 6, CHRM4 PAM 6, M5 antag 27, M4 ag 1, CHRM4 antagonist 18 and M5 PAM 24*.
Screening CC1(C2CC2)NC(=O)N(CC(=O)Nc2ccc(F)cc2F)C1=O (stereo not drawn) returned CHRM5 agonist 1, CHRM4 PAM 8, M5 antag 2, M4 ag 0, CHRM4 antagonist 4 and M5 PAM 4.
